Experimental data as given in ChEMBL document CHEMBL5724801, “EUbOPEN Chemogenomics Library - Multiplex” (2024).
Values joined by “and” are separate entries in the source; they are usually repeats but may differ in a detail not shown here. Equal values may be shown once.

Tested on: U2OS
Experiment: Multiplex assay against U2OS
Assay type: toxicity, cell-based
Conditions: human
How it was run: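 Tubulin, mitochondrial-mass and membrane-permeability phenotypes are per cents of healthy-nucleus cells. Cells were gated by CellPathfinder machine learning into Hoechst high-intensity objects or normal cells, normal cells into healthy, pyknosed or fragmented nuclei, and pyknosed cells into mitotic or apoptotic. Before that, live cells stained at seeding with Hoechst33342, BioTracker Green Microtubule Cytoskeleton Dye, MitoTracker Red and Annexin V Alexa Fluor 680 were imaged on a CQ1 microscope at 37°C and 5% CO2 after compound addition.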

[1] = 12 h, 1 µM, compound concentration 1 uM
[2] = 12 h, 10 µM, compound concentration 10 uM
[3] = 24 h, 1 µM, compound concentration 1 uM
[4] = 24 h, 10 µM, compound concentration 10 uM
[5] = 48 h, 1 µM, compound concentration 1 uM
[6] = 48 h, 10 µM, compound concentration 10 uM

In the case of `CCn1cnc2c(-c3ccc(F)c(-c4ccc(S(=O)(=O)CC)cc4OC)c3)cnnc21` [DARIGABAT], the “Population Apoptotic (%)” value [1] is reported as 18.37% and 38.1%, the “Population Fragmented Nuclei (%)” value [1] is reported as 2.41% and 2.26% and the “Population Healthy Nuclei (%)” value [1] is reported as 84.49% and 81.95%. The “Population Hoechst High Intensity Objects (%)” value [1] was 0%, the “Population Membrane Permeable-Phenotype (%)” value [1] was 0.95% and 3.67% and the “Population Mitochondria Different-Phenotype (%)” value [1] was 0% and 6.42%. For the same compound, the “Population Mitotic Cells (%)” value [1] was 81.63% and 61.9%, the “Population Normal (%)” value [1] was 100% and the “Population Pyknosed Nuclei (%)” value [1] was 13.1% and 15.79%. The “Population Tubulin-Different-Phenotype (%)” value [1] was 1.58% and 0.92%, the “Total Cell Count” value [1] was 374 and 133 and the “Population Apoptotic (%)” value [2] was 35.44% and 27.5%. The “Population Fragmented Nuclei (%)” value [2] was 2.35% and 3.87%, the “Population Healthy Nuclei (%)” value [2] was 74.41% and 70.32% and the “Population Hoechst High Intensity Objects (%)” value [2] was 0% and 0.64%. The “Population Membrane Permeable-Phenotype (%)” value [2] was 3.95% and 3.67%, the “Population Mitotic Cells (%)” value [2] was 64.56% and 72.5% and the “Population Normal (%)” value [2] was 100% and 99.36%. The “Population Pyknosed Nuclei (%)” value [2] was 25.81%, the “Total Cell Count” value [2] was 340 and 156 and the “Population Apoptotic (%)” value [3] was 28.12% and 48%. The “Population Fragmented Nuclei (%)” value [3] was 1.34% and 1.64%, the “Population Healthy Nuclei (%)” value [3] was 86.42% and 84.7% and the “Population Hoechst High Intensity Objects (%)” value [3] was 0%. The “Population Membrane Permeable-Phenotype (%)” value [3] was 0.66% and 4.52%, the “Population Mitochondria Different-Phenotype (%)” value [3] was 0% and 1.94% and the “Population Mitotic Cells (%)” value [3] was 71.88% and 52%. The “Population Normal (%)” value [3] was 100%, the “Population Pyknosed Nuclei (%)” value [3] was 12.24% and 13.66% and the “Population Tubulin-Different-Phenotype (%)” value [3] was 2.21% and 0%. For the same compound, the “Total Cell Count” value [3] was 523 and 183, the “Population Apoptotic (%)” value [4] was 49.55% and 36% and the “Population Fragmented Nuclei (%)” value [4] was 3.86% and 1.2%. For the same compound, the “Population Healthy Nuclei (%)” value [4] was 67.61% and 68.67%, the “Population Hoechst High Intensity Objects (%)” value [4] was 0% and the “Population Membrane Permeable-Phenotype (%)” value [4] was 3.04% and 5.26%. For the same compound, the “Population Mitotic Cells (%)” value [4] was 50.45% and 64%, the “Population Normal (%)” value [4] was 100% and the “Population Pyknosed Nuclei (%)” value [4] was 28.53% and 30.12%. The “Population Tubulin-Different-Phenotype (%)” value [4] was 11.79% and 2.63%, the “Total Cell Count” value [4] was 389 and 166 and the “Population Apoptotic (%)” value [5] was 49.52% and 51.28%. For the same compound, the “Population Fragmented Nuclei (%)” value [5] was 5.85% and 2.9%, the “Population Healthy Nuclei (%)” value [5] was 81.07% and 82.97% and the “Population Hoechst High Intensity Objects (%)” value [5] was 0%. For the same compound, the “Population Membrane Permeable-Phenotype (%)” value [5] was 0.61% and 2.62%, the “Population Mitochondria Different-Phenotype (%)” value [5] was 0% and 3.49% and the “Population Mitotic Cells (%)” value [5] was 50.48% and 48.72%. For the same compound, the “Population Normal (%)” value [5] was 100%, the “Population Pyknosed Nuclei (%)” value [5] was 13.08% and 14.13% and the “Population Tubulin-Different-Phenotype (%)” value [5] was 1.84% and 0.87%. The “Total Cell Count” value [5] was 803 and 276, the “Population Apoptotic (%)” value [6] was 64.56% and 67.12% and the “Population Fragmented Nuclei (%)” value [6] was 3.84% and 5.23%. The “Population Healthy Nuclei (%)” value [6] was 52.88% and 47.06%, the “Population Hoechst High Intensity Objects (%)” value [6] was 0% and the “Population Membrane Permeable-Phenotype (%)” value [6] was 7.25% and 11.11%. The “Population Mitotic Cells (%)” value [6] was 35.44% and 32.88%, the “Population Normal (%)” value [6] was 100% and the “Population Pyknosed Nuclei (%)” value [6] was 43.29% and 47.71%. For the same compound, the “Population Tubulin-Different-Phenotype (%)” value [6] was 24.87% and 11.11% and the “Total Cell Count” value [6] was 365 and 153.

In the case of `COc1ccc(-n2c(C)c([N+](=O)[O-])c3ccc(O)cc32)cc1`, the “Population Apoptotic (%)” value [1] is reported as 45.24% and 38.46%, the “Population Fragmented Nuclei (%)” value [1] is reported as 0.72% and 4.55% and the “Population Healthy Nuclei (%)” value [1] is reported as 89.23% and 88.07%. The “Population Hoechst High Intensity Objects (%)” value [1] was 0%, the “Population Membrane Permeable-Phenotype (%)” value [1] was 2.14% and 5.16% and the “Population Mitochondria Different-Phenotype (%)” value [1] was 0.27% and 4.52%. The “Population Mitotic Cells (%)” value [1] was 54.76% and 61.54%, the “Population Normal (%)” value [1] was 100% and the “Population Pyknosed Nuclei (%)” value [1] was 10.05% and 7.39%. For the same compound, the “Population Tubulin-Different-Phenotype (%)” value [1] was 0.8% and 1.29%, the “Total Cell Count” value [1] was 418 and 176 and the “Population Apoptotic (%)” value [2] was 24.32% and 50%. For the same compound, the “Population Fragmented Nuclei (%)” value [2] was 1.07% and 1.43%, the “Population Healthy Nuclei (%)” value [2] was 90.99% and 84.29% and the “Population Hoechst High Intensity Objects (%)” value [2] was 0%. The “Population Membrane Permeable-Phenotype (%)” value [2] was 1.42% and 6.78%, the “Population Mitochondria Different-Phenotype (%)” value [2] was 0.47% and 5.08% and the “Population Mitotic Cells (%)” value [2] was 75.68% and 50%. For the same compound, the “Population Normal (%)” value [2] was 100%, the “Population Pyknosed Nuclei (%)” value [2] was 7.94% and 14.29% and the “Population Tubulin-Different-Phenotype (%)” value [2] was 4.01% and 0%. The “Population Apoptotic (%)” value [3] was 52.94% and 48%, the “Population Fragmented Nuclei (%)” value [3] was 1.65% and 2.64% and the “Population Healthy Nuclei (%)” value [3] was 89.03% and 86.34%. The “Population Hoechst High Intensity Objects (%)” value [3] was 0%, the “Population Membrane Permeable-Phenotype (%)” value [3] was 0.62% and 4.08% and the “Population Mitochondria Different-Phenotype (%)” value [3] was 0.21% and 4.08%. For the same compound, the “Population Mitotic Cells (%)” value [3] was 47.06% and 52%, the “Population Normal (%)” value [3] was 100% and the “Population Pyknosed Nuclei (%)” value [3] was 9.32% and 11.01%. The “Population Tubulin-Different-Phenotype (%)” value [3] was 1.03% and 1.53%, the “Total Cell Count” value [3] was 547 and 227 and the “Population Apoptotic (%)” value [4] was 38.64% and 52.38%. The “Population Fragmented Nuclei (%)” value [4] was 2.67% and 2.78%, the “Population Healthy Nuclei (%)” value [4] was 90% and 85.56% and the “Population Hoechst High Intensity Objects (%)” value [4] was 0%. The “Population Membrane Permeable-Phenotype (%)” value [4] was 1.67% and 3.9%, the “Population Mitochondria Different-Phenotype (%)” value [4] was 0.37% and 3.25% and the “Population Mitotic Cells (%)” value [4] was 61.36% and 47.62%. The “Population Normal (%)” value [4] was 100%, the “Population Pyknosed Nuclei (%)” value [4] was 7.33% and 11.67% and the “Population Tubulin-Different-Phenotype (%)” value [4] was 1.67% and 0%. The “Population Apoptotic (%)” value [5] was 36.36% and 48.48%, the “Population Fragmented Nuclei (%)” value [5] was 2.25% and 2.47% and the “Population Healthy Nuclei (%)” value [5] was 88.75% and 88.46%. For the same compound, the “Population Hoechst High Intensity Objects (%)” value [5] was 0%, the “Population Membrane Permeable-Phenotype (%)” value [5] was 0.69% and 2.48% and the “Population Mitochondria Different-Phenotype (%)” value [5] was 0% and 3.42%. The “Population Mitotic Cells (%)” value [5] was 63.64% and 51.52%, the “Population Normal (%)” value [5] was 100% and the “Population Pyknosed Nuclei (%)” value [5] was 9% and 9.07%. The “Population Tubulin-Different-Phenotype (%)” value [5] was 0.58% and 1.24%, the “Total Cell Count” value [5] was 978 and 364 and the “Population Apoptotic (%)” value [6] was 56.82% and 55.26%. The “Population Fragmented Nuclei (%)” value [6] was 3.3% and 3.1%, the “Population Healthy Nuclei (%)” value [6] was 87.91% and 83.79% and the “Population Hoechst High Intensity Objects (%)” value [6] was 0%. For the same compound, the “Population Membrane Permeable-Phenotype (%)” value [6] was 0.91% and 4.12%, the “Population Mitochondria Different-Phenotype (%)” value [6] was 0.11% and 3.7% and the “Population Mitotic Cells (%)” value [6] was 43.18% and 44.74%. The “Population Normal (%)” value [6] was 100%, the “Population Pyknosed Nuclei (%)” value [6] was 8.79% and 13.1% and the “Population Tubulin-Different-Phenotype (%)” value [6] was 1.7% and 2.88%.
